Laboratory results reported in ChEMBL document CHEMBL1154792, “chi-Conopeptide pharmacophore development: toward a novel class of norepinephrine transporter inhibitor (Xen2174) for pain” (J Med Chem, 2009).
Calls of active or inactive are those of the source. No cut-off for these calls is given here.

Target: Sodium-dependent noradrenaline transporter (Homo sapiens, UniProt P23975)
Assay: Displacement of [3H]nisoxetine from human NET expressed in COS7 cells
Assay type: cell-based
Conditions: COS-7
Procedure, shortened: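 Membranes from COS-7 cells transfected with human NET were incubated with [3H]nisoxetine (4.3 nM) with or without peptide (1 nM to 100 μM, triplicate) for 1 h at RT. Filter-retained radioactivity was counted by liquid scintillation, and values are given as pIC50. Data are means of 2–5 experiments in triplicate; peptide concentration was set by calibrated HPLC at 214 nm.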

Chain of Sodium-dependent noradrenaline transporter (P23975 whole entry): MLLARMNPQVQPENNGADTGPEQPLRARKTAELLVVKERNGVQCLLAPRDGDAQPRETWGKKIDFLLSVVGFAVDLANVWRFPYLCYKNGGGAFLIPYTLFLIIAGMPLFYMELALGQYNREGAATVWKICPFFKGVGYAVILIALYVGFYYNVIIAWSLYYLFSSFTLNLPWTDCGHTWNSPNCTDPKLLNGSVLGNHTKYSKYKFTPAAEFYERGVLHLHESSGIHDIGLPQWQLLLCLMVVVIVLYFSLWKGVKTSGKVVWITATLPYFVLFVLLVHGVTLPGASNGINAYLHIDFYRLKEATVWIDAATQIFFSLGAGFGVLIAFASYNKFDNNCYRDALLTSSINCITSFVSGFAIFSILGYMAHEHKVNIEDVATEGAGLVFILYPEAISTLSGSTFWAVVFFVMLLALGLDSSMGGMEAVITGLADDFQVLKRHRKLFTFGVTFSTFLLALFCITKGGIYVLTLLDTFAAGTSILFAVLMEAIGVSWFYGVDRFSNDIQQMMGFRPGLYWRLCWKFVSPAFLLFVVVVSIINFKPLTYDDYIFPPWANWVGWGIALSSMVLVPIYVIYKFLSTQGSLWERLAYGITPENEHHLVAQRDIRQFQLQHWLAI

In the case of `CC(C)C[C@@H]1NC(=O)[C@H](CCCCN)NC(=O)[C@H](Cc2ccc(O)cc2)NC(=O)CNC(=O)C[C@@H]2CSSC[C@H](CC(=O)N[C@@H](Cc3cnc[nH]3)C(=O)N3CC[C@H](O)[C@H]3C(=O)N[C@H](CC(=O)O)CSSC[C@H](NC(=O)[C@@H](NC(=O)CNC(=O)[C@@H]3CCC(=O)N3)C(C)C)CC(=O)N2)NC1=O`, the Activity is reported as “inactive”.
